Here are results for nine compounds from ChEMBL document CHEMBL1165878, “First biological evaluation of developed 3-benzyloxyfluorenes as novel class of MDR modulators” (Eur J Med Chem, 2010).

In series [1] the target is T1, ATP-dependent translocase ABCB1 (Homo sapiens, UniProt P08183). The series is described as follows: Inhibition of ABCB1 efflux pump-mediated rhodamine 123 uptake expressed in mouse L5178Y cells assessed as fluorescence activity ratio at 10 uM. The format is cell-based. The gist of the method: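 Mouse T lymphoma L5178Y parental line and an mdr1-retrovirally transfected subline overexpressing only ABCB1, grown in McCoy's 5A with 10% heat-inactivated horse serum and 2 mM glutamine. Rhodamine 123 uptake measured by flow cytometry, 1 ×10⁴ cells each, after resuspension in PBS. FAR = fluorescence of treated ABCB1 subline over parental line, each corrected to untreated control; mean of two determinations.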

Series [2] is described as follows: Lipophilicity, log P of the compound. Type of series: physicochemical. To be noted: octanol/water.
Series [3] has as its target T1, ATP-dependent translocase ABCB1. Description: Inhibition of ABCB1 efflux pump-mediated rhodamine 123 uptake expressed in mouse L5178Y cells assessed as fluorescence activity ratio at 1 uM. The format is cell-based.

T1 sequence (P08183 whole entry): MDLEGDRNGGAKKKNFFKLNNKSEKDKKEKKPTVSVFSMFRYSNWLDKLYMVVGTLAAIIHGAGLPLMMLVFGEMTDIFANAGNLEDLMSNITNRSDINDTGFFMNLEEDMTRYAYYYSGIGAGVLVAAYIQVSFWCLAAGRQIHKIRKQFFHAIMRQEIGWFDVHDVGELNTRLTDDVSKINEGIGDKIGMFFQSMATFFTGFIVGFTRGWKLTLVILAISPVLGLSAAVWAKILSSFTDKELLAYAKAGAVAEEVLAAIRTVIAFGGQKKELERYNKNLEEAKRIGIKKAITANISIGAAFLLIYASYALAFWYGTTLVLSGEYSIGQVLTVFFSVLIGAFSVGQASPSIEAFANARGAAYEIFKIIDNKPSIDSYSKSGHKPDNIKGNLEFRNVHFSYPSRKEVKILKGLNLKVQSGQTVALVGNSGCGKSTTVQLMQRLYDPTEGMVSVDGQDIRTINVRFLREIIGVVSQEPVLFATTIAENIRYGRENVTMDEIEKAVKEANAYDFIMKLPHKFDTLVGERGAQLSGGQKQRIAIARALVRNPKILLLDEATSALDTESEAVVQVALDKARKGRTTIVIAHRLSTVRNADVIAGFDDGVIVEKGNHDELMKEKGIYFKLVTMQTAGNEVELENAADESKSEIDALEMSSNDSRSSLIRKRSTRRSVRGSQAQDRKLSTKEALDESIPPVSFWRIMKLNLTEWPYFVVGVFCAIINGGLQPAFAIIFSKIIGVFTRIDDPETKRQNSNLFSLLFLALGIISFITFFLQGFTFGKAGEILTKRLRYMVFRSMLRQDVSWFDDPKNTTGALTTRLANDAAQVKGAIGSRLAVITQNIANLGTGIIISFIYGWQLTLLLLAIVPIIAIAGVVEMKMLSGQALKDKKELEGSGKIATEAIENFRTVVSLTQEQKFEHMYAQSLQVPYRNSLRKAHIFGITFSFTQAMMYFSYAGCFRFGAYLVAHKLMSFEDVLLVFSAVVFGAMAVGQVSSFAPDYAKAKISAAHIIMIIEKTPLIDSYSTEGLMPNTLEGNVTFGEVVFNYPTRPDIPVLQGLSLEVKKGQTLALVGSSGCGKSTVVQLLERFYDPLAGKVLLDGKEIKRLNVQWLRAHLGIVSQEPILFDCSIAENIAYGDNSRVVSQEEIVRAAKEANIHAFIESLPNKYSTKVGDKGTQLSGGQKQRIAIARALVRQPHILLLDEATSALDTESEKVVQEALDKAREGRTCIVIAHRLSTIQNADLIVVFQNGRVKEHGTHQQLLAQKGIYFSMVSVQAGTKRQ

Usually logP stands for the decadic logarithm of the partition coefficient of the neutral form, usually between octanol and water. A high value points to higher lipophilicity. Take `Oc1ccc2oc3ncc(OCc4ccc(Cl)cc4)c(-c4ccc(Cl)cc4)c3c2c1`: the values for the Ratio in series [1] and in series [3] were 5.92 and 1.11, respectively. Further, the logP in series [2] worked out at 6.59.
On the same counts, the results for `Oc1ccc2oc3ncc(OCc4cccc(Cl)c4)c(-c4cccc(Cl)c4)c3c2c1` are 17.14, 1 and 6.59.
On the same counts, the results for `Oc1ccc2oc3ncc(OCc4ccc(Cl)cc4)c(-c4cccc(Cl)c4)c3c2c1` are 2.61, 1.81 and 6.59.
On the same counts, the results for `Oc1ccc2oc3ncc(OCc4ccc(Cl)cc4)c(-c4ccccc4)c3c2c1` are 56.85, 1.23 and 5.97.
On to `Oc1ccc2oc3ncc(OCc4ccccc4)c(-c4ccc(Cl)cc4)c3c2c1`, for which the Ratio in series [1] is recorded as 95.58; in series [3], 3.04. The logP in series [2] is 5.97.
On the same counts, the results for `Oc1ccc2oc3ncc(OCc4ccccc4)c(-c4cccc(Cl)c4)c3c2c1` are 10.47, 1.35 and 5.97.
The matching figures for `Oc1ccc2oc3ncc(OCc4cccc(Cl)c4)c(-c4ccccc4)c3c2c1`: 57.42, 1.26 and 5.97.
The matching figures for `Oc1ccc2oc3ncc(OCc4ccccc4)c(-c4ccccc4)c3c2c1`: 34.49, 1.75 and 5.38.
In the case of `Oc1ccc2oc3ncc(OCc4cccc(Cl)c4)c(-c4ccc(Cl)cc4)c3c2c1`, the Ratio in series [1] was 21.48; in series [3], 1.53. In addition, the logP in series [2] was 6.59.
